# In the library only some 1.8% were active in any assay of this set; here they are far more common.
# A1 inh = inhibitors of the anti-apoptotic protein A1, read as caspase activation | MEF A1-2A-BIM cells, Caspase-Glo 3/7 luminescence, 3 h; percent of clofoctol response, vehicle zero | caspase activation, % (test concentration not listed) | 0.066% of 330,000 active | AID 2462;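 active means over half of replicate activation scores above 10%, or exactly half above 10 with the replicate mean above 10; inconclusive means replicate mean below 10 yet half the replicates above 10; inactive means over half of replicates below 10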
# LANA-H2B inh = blocks KSHV LANA binding to histone H2A/H2B | cell-free LANA-H2A/H2B peptide, fluorescence polarization | inhibition, % (no concentration beside the values) | 0.6% of 320,000 active | AID 2629; in the data active means inhibition mostly above about 10%, no sharp cut-off; inactive means mostly below about 6.7%
# ATG4B inhibitor = blocks human ATG4B protease cleavage of LC3 substrate; Q9Y4P1; ATG4B cleavage of LC3-PLA2, NBD-HPC fluorescence, 1 h; inhibition, % at 8.33 µM; 0.51% of 340,000 active; in the data active means inhibition above about 40%
# Target sequence (Q9Y4P1 whole entry, looked up): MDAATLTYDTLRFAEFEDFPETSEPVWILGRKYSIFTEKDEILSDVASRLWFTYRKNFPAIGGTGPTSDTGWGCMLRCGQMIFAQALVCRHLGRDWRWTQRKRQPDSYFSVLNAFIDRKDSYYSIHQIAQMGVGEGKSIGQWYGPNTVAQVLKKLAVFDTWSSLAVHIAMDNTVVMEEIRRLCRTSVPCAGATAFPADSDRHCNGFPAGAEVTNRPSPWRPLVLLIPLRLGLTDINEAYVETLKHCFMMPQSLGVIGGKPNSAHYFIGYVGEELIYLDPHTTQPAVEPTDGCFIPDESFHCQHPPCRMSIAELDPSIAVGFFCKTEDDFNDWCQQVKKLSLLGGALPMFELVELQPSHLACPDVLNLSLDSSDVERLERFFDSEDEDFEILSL
# AI-2 QS mod = modulators of Vibrio harveyi AI-2 quorum sensing system; Vibrio harveyi JMH597 AI-2 luminescence/OD600 ratio, 9 h; active compounds read low; strain lacks LuxN and CqsS sensors; 0 = neutral-control median; activity change, % at 7.5 µM; 0.4% of 300,000 active; AID 2094; in the data active means activity change below about -75%, passing the limit was not always enough; inconclusive means no clear call, values can overlap the other calls;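 further: luminescence divided by OD600 gain over 9 h not by final OD600 alone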
# HKDC1 inh = HKDC1 (human) hexokinase inhibition. recombinant HKDC1, G6PDH/diaphorase resazurin coupled fluorescence. inhibition, % at 20 µM. 0.16% of 340,000 active;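 active means inhibition above about 35% when tested at 20 µM, limit read from the data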
#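 Test system: recombinant HKDC1 (HK5) hexokinase enzyme, produced in-house; Amount: enzyme 5 µg/mL final; Buffer or medium: Tris pH 8.0 buffer with MgCl2, Tween-20, BSA, BME; Reagent: glucose and ATP substrates; Doses: 20 µM test compound, 1% DMSO; Incubation: 90 min reaction incubation at room temperature, dark; Detection: resorufin fluorescence at 613 nm.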
# HDAC3 inh = human HDAC3 inhibition; O15379; recombinant HDAC3, fluorogenic peptide/trypsin coupled, fluorescence; inhibition, % at 8.3 µM; 0.15% of 320,000 active; AID 2718; in the data active means inhibition above about 26%, passing the limit was not always enough; inconclusive means no clear call, values can overlap the other calls
# Numbers stand for hits; . = inactive; ? = inconclusive; / = not tested or not shown; + = active, no number; ! = not active in a repeat.
SMILES,A1 inh,LANA-H2B inh,ATG4B inhibitor,AI-2 QS mod,HKDC1 inh,HDAC3 inh
O=C(CCc1nnc(C2CCCCC2)o1)N1CCCCC1CCn1cccn1 (stereo not given),.,.,.,.,.,.
c1cnc2c(c1)ccc1cccnc12,.,21!,.,.,.,.
Cc1cc(NC(=O)COC(=O)CNC(=O)c2cccs2)c([N+](=O)[O-])cc1C,.,.,.,.,.,.
COc1cc(C(C)=O)ccc1OCC(=O)NCC1(N2CCCCC2)CCCCC1,.,.,.,.,.,.
O=C(CCn1cccn1)Nc1ccc2c(c1)OCO2,.,14.9,.,.,.,.
COc1ccc2c(c1)c(=O)oc1cc3occ(C(C)(C)C)c3cc12,.,12.1,.,.,.,.
C=C1C(=O)O[C@@]23[C@H]1CC[C@@H](C)[C@@H]2CC[C@@]1(C)O[C@@H]31,.,.,.,/,.,.
O=C(N/N=C/c1c(F)cccc1Cl)C1CC1,.,.,.,.,.,.
COc1ccc(CN2CCNC(=O)C2CC(=O)N(C)Cc2nccn2C)cc1OC (stereo not given),.,.,.,.,.,.
COc1ccccc1CNC(=O)COC(=O)/C=C/c1ccc2ccccc2n1,.,17,.,/,.,.
COc1ccccc1C(=O)Nc1ccc2c(c1)nc1n2CCN(Cc2ccccc2)C1,.,16,.,.,.,.
COc1ccc(C(=O)NCCNC(=O)c2cnccn2)cc1,.,.,.,.,.,.
CC1=NN(C(=O)c2ccoc2C)C(O)(C(F)(F)F)C1 (stereo not given),.,.,.,.,.,.
CCN(C(=O)C(C)N1C(=O)/C(=C/c2ccco2)SC1=S)C1CCS(=O)(=O)C1 (stereo not given),.,.,.,.,.,.
O=C(Cn1nc(-c2ccccc2)ccc1=O)NCc1ccc(F)cc1,.,.,.,.,.,.
Cc1ccc(N2C(=O)[C@@H]3C(C(=O)CN4C(=O)c5ccccc5C4=O)=NN[C@@H]3C2=O)c(C)c1,.,23.8,.,.,.,.
CN1CCN(C(c2ccccn2)c2cc(Cl)c3cccnc3c2O)CC1 (stereo not given),.,.,.,.,.,.
O=[N+]([O-])c1ccc(F)cc1F,.,52,.,/,.,.
CCOC(=O)N1C(=O)[C@@](CC)(c2ccccc2)N1C(=O)OCC,.,.,.,.,.,35
Cc1cccnc1NC(=O)Cn1nc(-c2ccccc2)oc1=S,.,.,.,.,.,.
COc1ccc(C(C(=O)NC(C)(C)C)N(CCC(C)C)C(=O)CCC(=O)Nc2cc(C)on2)cc1 (stereo not given),.,18.8,.,.,.,.
C/C(=N\N=C1/NC(=O)C(C)S1)c1ccc([N+](=O)[O-])cc1 (stereo not given),.,15.7,.,.,.,.
NC(=O)C1CCN(C2=C(NS(=O)(=O)c3ccccc3)C(=O)c3ccccc3C2=O)CC1,.,.,.,.,.,/
O=C(CCN1C(=O)/C(=C/c2cccs2)SC1=S)N1CCCCC1,.,24,.,.,.,.
Clc1ccc(-c2nnc3sc(-c4ccc(Br)o4)nn23)cc1,.,46,.,/,.,.
SMILES,A1 inh,LANA-H2B inh,ATG4B inhibitor,AI-2 QS mod,HKDC1 inh,HDAC3 inh
COc1ccc(N(C)S(=O)(=O)c2cccc(C(=O)N3CCN(c4cccc(C)c4C)CC3)c2)cc1,/,/,.,/,.,/
Cc1n[nH]c(=O)c2c(NC(=O)CSc3nn(-c4ccc(F)cc4)c(=S)s3)oc(C)c12,.,.,.,.,.,45
COc1ccccc1C1C(C#N)=C(N)Oc2c1oc(CO)cc2=O (stereo not given),.,12,.,.,.,.
N#Cc1ccc(NC(=O)CN2C(=O)NC(Cc3ccccc3)C2=O)cc1 (stereo not given),.,.,.,.,.,.
Cc1c(N)cccc1[N+](=O)[O-],.,.,.,/,.,.
COc1cc(NC(=S)N2CCN(C)CC2)cc(OC)c1,.,9.7,.,.,.,.
Cc1ccc(Cl)cc1N1CCN(C(=O)C2CCN(S(C)(=O)=O)CC2)CC1,.,13,.,.,.,.
COc1ccc(NC(=O)CCCCCn2nnc3ccccc3c2=O)cc1OC,.,.,.,.,.,.
CC(C)(C)OC(=O)C[C@@H]1C/C=C\C[C@H](CC(=O)N[C@H](CO)Cc2ccccc2)C(=O)N2CCC[C@H]2COC1=O,.,.,.,/,.,.
COc1ccccc1C(C)NC(=O)C1CCN(S(=O)(=O)c2cccs2)CC1 (stereo not given),.,+,.,/,.,.

# Assay outcomes: PubChem, several laboratories
